Measured values from different studies.
Protocols differ between the studies behind these lines.
Target: Mitogen-activated protein kinase 8 (MAPK8, Homo sapiens, UniProt P45983)

Compound	assay	setting	endpoint	value
C#Cc1n[nH]c2c(-c3cn(C(C)c4ccccn4)c(=O)[nH]c3=O)cc(F)cc12 (centres unmarked)	enzyme activity, inhibitor	1 µM	inhibition	-4.2%
Cc1nn(C)cc1-c1nc2c(N3CCN(Cc4ccc(Cl)cc4)CC3)c(Cl)cnc2[nH]1	binding, competition with immobilised ligand	1 µM	remaining binding	93%
O=c1[nH]c2ccccc2n1C1CCN(Cc2ccc(-c3[nH]c4cc5ncnc5cc4nc3-c3ccccc3)cc2)CC1	cell-free assay	0.5 µM	remaining signal	89.6%
COc1ncccc1-c1cnn2ccc(N3CCN(C(=O)OC(C)C)CC3)nc12	binding, competition with immobilised ligand	1 µM	remaining binding	100%
C#Cc1n[nH]c2c(-c3cn([C@@H](C)c4ccccc4)c(=O)[nH]c3=O)cc(F)cc12	enzyme activity, inhibitor	0.1 µM	inhibition	1.5%
Cn1cc(-c2cccc(N3CCc4c(sc5c4CC(C)(C)C5)C3=O)c2CO)cc(Nc2ccncn2)c1=O	enzyme activity, inhibitor	1 µM	inhibition	1%
Cn1cncc1[C@](O)(COc1ccc(C#N)cc1-c1ccc(OC(F)(F)F)cc1)c1ccc(C#N)cc1	cell-free assay, competition with immobilised ligand	1 µM	remaining binding	100%
Nc1ncc(-c2nc(N3CCOCC3)nc(N3CCOCC3)n2)c(C(F)F)n1	binding, competition with immobilised ligand	10 µM	remaining binding	86%
CC(C)(C)c1cc(C=C(C#N)C#N)cc(Br)c1O	enzyme activity, inhibitor	0.5 µM	remaining activity	90.4%
Cn1cc(-c2cc(F)cc(N3CCn4c(cc5c4CCCC5)C3=O)c2CO)cc(Nc2ccc(N3CCN(C4COC4)CC3)cn2)c1=O	enzyme activity, inhibitor	0.1 µM	inhibition	-1%
N#CC1(c2ccccn2)CCN(Cc2cc(C(=O)O)c(=O)n3ccccc23)CC1	cell-free assay, competition with immobilised ligand	1 µM	remaining binding	85%
